Laboratory results taken from ChEMBL document CHEMBL1949493, “Discovery of s-nitrosoglutathione reductase inhibitors: potential agents for the treatment of asthma and other inflammatory diseases” (ACS Med Chem Lett, 2011).
Calls of active or inactive are those of the source. The rule behind the calls is not given here.

Tests used:
[1] = Inhibition of S-nitrosoglutathione reductase expressed in Escherichia coli using GSNO as substrate measured for 3 mins by spectrophotometry
[2] = Plasma clearance in BALB/c mouse at 2 mg/kg, iv; type: ADME, organism-based; set-up: dose 2 mg/kg, route intravenous
[3] = Oral bioavailability in BALB/c mouse at 10 mg/kg; type: ADME, organism-based; conditions: in vivo
[4] = test system: Mus musculus; assay: Antiinflammatory activity in C57B1/6 mouse IBD model assessed as inhibition of DSS-induced inflammatory response at 1 mg/kg, iv or po administered for 10 days from 2 days prior to and up to 2 days post DSS-challenge; type: functional, organism-based; set-up: dose 1 mg/kg
Method in brief: (§1)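 Mouse model of DSS-induced IBD. Dosing was oral or IV at 1 and 10 mg/kg/day for 10 days.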

[5] = test system: Mus musculus; assay: Antiinflammatory activity in C57B1/6 mouse IBD model assessed as inhibition of DSS-induced inflammatory response at 10 mg/kg, iv or po administered for 10 days from 2 days prior to and up to 2 days post DSS-challenge; type: functional, organism-based; set-up: dose 10 mg/kg; method in brief: as §1
[6] = test system: Mus musculus; assay: Antiasthmatic activity in C57B1/6 mouse COPD model assessed as inhibition of porcine pancreatic elastase-induced emphysema at 0.1 to 10 mg/kg, po after 7 to 14 days by light microscopy; type: functional, organism-based
[7] = test system: Mus musculus; assay: Antiasthmatic activity in ovalbumin-sensitized BALB/c mouse assessed as inhibition of ovalbumin-induced easonophil infiltration into lungs at 0.0005 to 30 mg/kg, iv administered from 30 mins to 72 hrs prior to assesment by light microscopy; type: functional, organism-based
Method in brief: (§2)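 Ovalbumin-induced asthma model in mice, dosed by single IV administration. Read-out was eosinophil infiltration into the lungs.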

[8] = species on record: Rattus norvegicus; assay: Antihypertensive activity in rat DAHL/S model assessed as reduction in high dietary salt-induced hypertension
[9] = test system: Mus musculus; assay: Antiasthmatic activity in ovalbumin-sensitized BALB/c mouse assessed as inhibition of methacholine-induced bronchoconstriction at 0.0005 to 30 mg/kg, iv administered from 30 mins to 48 hrs prior to assessment by whole body plethysmography
[10] = test system: Salmonella typhimurium; assay: Mutagenic activity in Salmonella Typhimurium; type: toxicity, organism-based; conditions: salmonella enterica subsp. enterica serovar typhimurium
[11] = species on record: Homo sapiens; assay: Inhibition of human recombinant delta2 opioid receptor at 10 uM by radioligand displacement assay
Method in brief: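 Off-target screen measuring percent inhibition of receptor radioligand binding, with test compound at 10 μM.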

[12] = molecular target: Voltage-gated inwardly rectifying potassium channel KCNH2 (Homo sapiens, UniProt Q12809); assay: Inhibition of human ERG
Sequence of Voltage-gated inwardly rectifying potassium channel KCNH2 (Q12809 whole entry): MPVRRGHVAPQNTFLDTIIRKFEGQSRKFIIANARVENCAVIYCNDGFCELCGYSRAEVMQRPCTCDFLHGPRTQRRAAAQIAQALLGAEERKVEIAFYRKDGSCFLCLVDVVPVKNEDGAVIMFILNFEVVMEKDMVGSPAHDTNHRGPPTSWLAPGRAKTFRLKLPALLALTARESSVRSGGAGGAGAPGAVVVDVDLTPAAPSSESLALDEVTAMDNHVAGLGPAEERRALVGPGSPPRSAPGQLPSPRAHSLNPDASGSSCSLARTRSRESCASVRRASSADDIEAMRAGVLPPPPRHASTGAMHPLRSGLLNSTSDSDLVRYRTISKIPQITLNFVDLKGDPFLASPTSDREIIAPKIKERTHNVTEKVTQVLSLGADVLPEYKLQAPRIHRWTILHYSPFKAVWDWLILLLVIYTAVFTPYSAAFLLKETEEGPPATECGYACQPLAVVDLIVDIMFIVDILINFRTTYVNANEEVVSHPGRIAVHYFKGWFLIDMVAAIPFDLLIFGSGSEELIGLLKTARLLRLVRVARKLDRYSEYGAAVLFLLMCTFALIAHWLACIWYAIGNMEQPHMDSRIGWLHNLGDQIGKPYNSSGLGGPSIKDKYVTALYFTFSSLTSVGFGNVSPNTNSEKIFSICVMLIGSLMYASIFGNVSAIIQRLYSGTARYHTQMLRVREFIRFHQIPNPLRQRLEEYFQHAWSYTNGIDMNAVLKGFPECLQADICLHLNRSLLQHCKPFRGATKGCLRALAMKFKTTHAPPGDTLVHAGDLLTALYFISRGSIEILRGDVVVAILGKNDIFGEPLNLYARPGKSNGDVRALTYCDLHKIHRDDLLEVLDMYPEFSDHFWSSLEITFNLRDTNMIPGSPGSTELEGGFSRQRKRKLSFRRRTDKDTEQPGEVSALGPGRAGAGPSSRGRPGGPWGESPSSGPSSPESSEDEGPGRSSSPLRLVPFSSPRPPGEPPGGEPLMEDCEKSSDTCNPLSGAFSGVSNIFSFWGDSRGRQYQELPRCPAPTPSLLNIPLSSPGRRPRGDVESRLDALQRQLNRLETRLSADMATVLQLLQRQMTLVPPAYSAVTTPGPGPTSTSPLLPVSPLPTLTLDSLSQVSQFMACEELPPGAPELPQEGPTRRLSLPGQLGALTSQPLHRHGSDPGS

[13] = Toxicity in iv dosed CD-1 mouse administered qd for 4 days measured on day 5; type: organism-based; conditions: in vivo
Method in brief: (§3)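 Read-out was the no observable adverse effect level (NOAEL) in mg/kg/day.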

[14] = Toxicity in po dosed CD-1 mouse administered qd for 4 days measured on day 5; type: organism-based; conditions: in vivo; method in brief: as §3
[15] = test system: Mus musculus; assay: Antiasthmatic activity in ovalbumin-sensitized BALB/c mouse assessed as inhibition of methacholine-induced bronchoconstriction at >/= 0.01 mg/kg, iv administered from 30 mins to 48 hrs prior to metacholine-challenge by whole body plethysmography; type: functional, organism-based; set-up: dose 0.01 mg/kg
[16] = test system: Mus musculus; assay: Antiasthmatic activity in ovalbumin-sensitized iv dosed BALB/c mouse assessed as inhibition of methacholine-induced bronchoconstriction administered from 30 mins to 48 hrs prior to metacholine-challenge by whole body plethysmography; type: functional, organism-based
[17] = test system: Mus musculus; assay: Antiasthmatic activity in ovalbumin-sensitized BALB/c mouse assessed as inhibition of methacholine-induced bronchoconstriction at >/= 0.01 mg/kg, iv administered prior to metacholine-challenge by whole body plethysmography; type: functional, organism-based; set-up: dose 0.01 mg/kg; conditions: TDE = time-dependent effect
[18] = test system: Mus musculus; assay: Antiasthmatic activity in ovalbumin-sensitized BALB/c mouse assessed as inhibition of ovalbumin-induced easonophil infiltration in lungs at >/= 0.0005 mg/kg, iv administered from 30 mins to 72 hrs prior to assessment by light microscopy; type: functional, organism-based; set-up: dose 0.0005 mg/kg; method in brief: as §2

Question: With `Cc1cc(C(N)=O)ccc1-n1c(CCc2nnn[nH]2)ccc1-c1ccc(Br)cc1` as the molecule, how does the IC50 [1] read?
Answer: Its IC50 is 190 nM.

Question: For `Cc1cc(C(N)=O)ccc1-n1c(CCC(=O)O)ccc1-c1ccc(Cl)cc1C(N)=O`, which IC50 [1] is on record?
Answer: The IC50 was 160 nM.

Question: For `Cc1cc(C(N)=O)ccc1-n1c(CCC(=O)O)ccc1-c1ccc(C(F)(F)F)cc1`, which IC50 [1] is on record?
Answer: Its IC50 is 3990 nM.

Question: What does the source list for `COc1cc(Cl)ccc1-c1ccc(CCC(=O)O)n1-c1ccc(C(N)=O)cc1C`?
Answer: clearance [2]: 20.2 mL/min/kg; bioavailability [3]: 22.4%; IC50 [1]: 56 nM; Activity [4]: Active; Activity [5]: Active; Activity [6]: Active; Activity [7]: Active; Activity [8]: Active; Activity [9]: Active

Question: Which IC50 [1] does the source give for `Cc1cc(C(N)=O)ccc1-n1c(CCC(=O)O)ccc1-c1ccc(Cl)cc1Cl` here?
Answer: Its IC50 is 160 nM.

Question: With `NC(=O)c1ccc(-n2c(CCC(=O)O)ccc2-c2ccccc2)cc1` as the molecule, how does the clearance [2] read?
Answer: The clearance was 8.9 mL/min/kg.

Question: And the bioavailability [3]?
Answer: The bioavailability was 86.5%.

Question: And the IC50 [1]?
Answer: Its IC50 is 570 nM.

Question: With `COc1ccc(-c2ccc(CCc3nnn[nH]3)n2-c2ccc(C(N)=O)cc2C)cc1` as the molecule, how does the IC50 [1] read?
Answer: Its IC50 is 1530 nM.

Question: For `COc1ccc(-c2ccc(CCC(=O)O)n2-c2ccc(C(N)=O)cc2)cc1`, which IC50 [1] is on record?
Answer: Its IC50 is 460 nM.

Question: Which IC50 [1] does the source give for `Cc1cc(C(N)=O)ccc1-n1c(CCC(=O)O)ccc1-c1ccc(Cl)cc1F` here?
Answer: The IC50 was 120 nM.

Question: Which IC50 [1] does the source give for `COc1ccc(-c2ccc(CCC(=O)O)n2-c2ccc(C(N)=O)cc2C)c(Cl)c1` here?
Answer: Its IC50 is 200 nM.

Question: For `COc1ccc(-c2ccc(CCC(=O)O)n2-c2ccc(C(N)=O)cc2C(F)(F)F)cc1`, which IC50 [1] is on record?
Answer: Its IC50 is 450 nM.

Question: With `COc1cc(Br)ccc1-c1ccc(CCC(=O)O)n1-c1ccc(C(N)=O)cc1C` as the molecule, how does the clearance [2] read?
Answer: Its clearance is 22.4 mL/min/kg.

Question: What about the bioavailability [3] of the same molecule?
Answer: Its bioavailability is 21.8%.

Question: What about the IC50 [1] of the same molecule?
Answer: Its IC50 is 96 nM.

Question: Which IC50 [1] does the source give for `Cc1cc(C(N)=O)ccc1-n1c(CCC(=O)O)ccc1-c1ccc(Cl)cc1NC=O` here?
Answer: Its IC50 is 580 nM.

Question: For `COc1ccc(-c2ccc(CCC(=O)O)n2-c2ccc(C(N)=O)cc2F)cc1`, which IC50 [1] is on record?
Answer: Its IC50 is 240 nM.

Question: Which IC50 [1] does the source give for `Cc1cc(C(N)=O)ccc1-n1c(CCC(=O)O)ccc1-c1ccc(C(N)=O)cc1` here?
Answer: Its IC50 is 3920 nM.

Question: Which IC50 [1] does the source give for `Oc1ccc(-n2c(CCc3nnn[nH]3)ccc2-c2ccc(-n3ccnc3)cc2)cc1` here?
Answer: Its IC50 is 300 nM.

Question: Which clearance [2] does the source give for `Cc1cc(C(N)=O)ccc1-n1c(CCC(=O)O)ccc1-c1ccc(Cl)cc1` here?
Answer: Its clearance is 16 mL/min/kg.

Question: What about the bioavailability [3] of the same molecule?
Answer: Its bioavailability is 20.7%.

Question: And the IC50 [1]?
Answer: Its IC50 is 120 nM.

Question: Which IC50 [1] does the source give for `CCCOc1cc(Cl)ccc1-c1ccc(CCC(=O)O)n1-c1ccc(C(N)=O)cc1C` here?
Answer: The IC50 was 110 nM.

Question: Which results are given for `Cc1cc(C(N)=O)ccc1-n1c(CCC(=O)O)ccc1-c1ccc(-n2ccnc2)cc1` [N6022]?
Answer: Activity [10]: Non-toxic; inhibition [11]: 66%; IC50 [1]: 20 nM; INH [12]: > 100 µM; NOAEL at 96 h [13]: 30 mg/kg; NOAEL at 96 h [14]: 100 mg/kg; Activity [15]: Active; Activity [16]: Dose-dependent effect; Activity [17]: tde; Activity [18]: Active; Activity [4]: Active; Activity [5]: Active

Question: Which IC50 [1] does the source give for `Cc1cc(C(N)=O)ccc1-n1c(CCC(=O)O)ccc1-c1ccc(O)cc1` here?
Answer: The IC50 was 160 nM.

Question: What does the source list for `Cc1cc(C(N)=O)ccc1-n1c(CCC(=O)O)ccc1-c1ccc(C#N)cc1`?
Answer: clearance [2]: 25.5 mL/min/kg; bioavailability [3]: 16.3%; IC50 [1]: 563 nM

Question: Which results are given for `Cc1cc(C(N)=O)ccc1-n1c(CCC(=O)O)ccc1-c1ccc(Br)cc1`?
Answer: clearance [2]: 21.4 mL/min/kg; bioavailability [3]: 18%; IC50 [1]: 160 nM; NOAEL at 96 h [13]: 50 mg/kg; Activity [4]: Active; Activity [5]: Active; Activity [6]: Active; Activity [7]: Active; Activity [8]: Active; Activity [9]: Active

Question: With `Cc1cc(C(N)=O)ccc1-n1c(Cc2nnn[nH]2)ccc1-c1ccc(Br)cc1` as the molecule, how does the IC50 [1] read?
Answer: Its IC50 is 560 nM.

Question: For `COc1ccc(-c2ccc(Cc3nnn[nH]3)n2-c2ccc(C(N)=O)cc2C)cc1`, which IC50 [1] is on record?
Answer: The IC50 was 2910 nM.

Question: With `Cc1cc(C(N)=O)ccc1-n1c(CCC(=O)O)ccc1-c1ccccc1` as the molecule, how does the clearance [2] read?
Answer: The clearance was 11.8 mL/min/kg.

Question: What about the bioavailability [3] of the same molecule?
Answer: The bioavailability was 46.8%.

Question: What about the IC50 [1] of the same molecule?
Answer: Its IC50 is 360 nM.

Question: Which IC50 [1] does the source give for `Oc1ccc(-n2c(Cc3nnn[nH]3)ccc2-c2ccc(-n3ccnc3)cc2)cc1` here?
Answer: The IC50 was 18 nM.

Question: For `Cc1cc(C(N)=O)ccc1-n1c(CCC(=O)O)ccc1-c1ccc(F)cc1`, which IC50 [1] is on record?
Answer: The IC50 was 500 nM.

Question: With `COc1ccc(-c2ccc(CCC(=O)O)n2-c2ccc(C(N)=O)cc2Cl)cc1` as the molecule, how does the IC50 [1] read?
Answer: The IC50 was 190 nM.

Question: For `Cc1cc(C(N)=O)ccc1-n1c(CCC(=O)O)ccc1-c1ccc(Cl)cc1C(F)(F)F`, which IC50 [1] is on record?
Answer: Its IC50 is 330 nM.

Question: Which IC50 [1] does the source give for `COc1ccc(-c2ccc(CCC(=O)O)n2-c2ccc(C(N)=O)cc2C)cc1` here?
Answer: Its IC50 is 210 nM.

Question: And the NOAEL at 96 h [13]?
Answer: The NOAEL at 96 h was 50 mg/kg.

Question: And the Activity [4]?
Answer: Its Activity is “Active”.

Question: What about the Activity [5] of the same molecule?
Answer: Its Activity is “Active”.

Question: What about the Activity [6] of the same molecule?
Answer: Its Activity is “Active”.

Question: And the Activity [7]?
Answer: The Activity was “Active”.

Question: What about the Activity [8] of the same molecule?
Answer: The Activity was “Active”.

Question: And the Activity [9]?
Answer: The Activity was “Active”.

Question: For `Cc1cc(C(N)=O)ccc1-n1c(CCC(=O)O)ccc1-c1ccc(Cl)cc1N(C)C`, which IC50 [1] is on record?
Answer: Its IC50 is 350 nM.

Question: With `Oc1ccc(-n2c(CCc3nnn[nH]3)ccc2-c2ccc(Br)cc2)cc1` as the molecule, how does the IC50 [1] read?
Answer: The IC50 was 450 nM.

Question: With `Cc1cc(C(N)=O)ccc1-n1c(CCC(=O)O)ccc1-c1ccc(Cl)cc1O` as the molecule, how does the clearance [2] read?
Answer: The clearance was 33.4 mL/min/kg.

Question: What about the bioavailability [3] of the same molecule?
Answer: The bioavailability was 2.72%.

Question: And the IC50 [1]?
Answer: The IC50 was 55 nM.

Question: And the Activity [4]?
Answer: The Activity was “Active”.

Question: And the Activity [5]?
Answer: Its Activity is “Active”.

Question: What about the Activity [6] of the same molecule?
Answer: The Activity was “Active”.

Question: And the Activity [7]?
Answer: The Activity was “Active”.

Question: And the Activity [8]?
Answer: The Activity was “Active”.

Question: What about the Activity [9] of the same molecule?
Answer: The Activity was “Active”.

Question: Which IC50 [1] does the source give for `Oc1ccc(-n2c(Cc3nnn[nH]3)ccc2-c2ccc(Br)cc2)cc1` here?
Answer: Its IC50 is 4350 nM.

Question: For `CCOc1cc(Cl)ccc1-c1ccc(CCC(=O)O)n1-c1ccc(C(N)=O)cc1C`, which IC50 [1] is on record?
Answer: The IC50 was 170 nM.
